Assay outcomes deposited in PubChem by Broad Institute.
The full list was thinned out, with hits kept by preference.
A1 apoptosis 2 – blocks A1, raising caspase activity; MEF A1-2A-BIM cells, caspase-Glo luminescence, 3 h; percent of clofoctol response, DMSO zero; 24,000 tested, under 10 active; caspase activation, % (concentration not given with the values); in the data active = caspase activation above about 5.9%; inconclusive = no clear call, values can overlap the other calls; inactive = below about 2.2%
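System: mouse embryonic fibroblasts co-expressing A1 and BIM (A1-2A-BIM), primed for A1 dependence; amount: 2500 cells/well; doses: 50 nL pinned compound; schedule: cells settled overnight, compound exposure 3 h at 37 °C, 5% CO2; detection: Caspase-Glo 3/7 luminescence, 1 h at room temperature; read-out: Caspase-3/7 activation, seen as rise in luminescence signal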
INS-1E rescue – INS-1E beta cell protection from cytokine death | actives 0.1% (n = 20,000) | protection from cytokine-induced ATP loss, % at 10 µM | INS-1E cytokine-induced death, ATP luminescence, 48 h; normalised: neutral wells 0, positive control 100;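 active = mean replicate protection from cytokine-induced ATP loss at least 50% and at least 75% of replicates each reaching 50%; inconclusive = meets only one of the two criteria, mean or replicate share; inactive = fails both the mean and replicate share criteria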
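Material: INS-1E rat cells; Quantity: 8000 cells/well; Buffer or medium: phenol-red-free RPMI with 5% fetal bovine serum; Probe or stimulus: cytokine cocktail of IFN-γ, TNF-α and IL-1β; Compound dosing: single test concentration per compound, delivered by pin transfer; Incubation: 48 h co-treatment, 10 min post-lysis read; Signal: CellTiter-Glo luminescence.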
T cruzi intra – intracellular Trypanosoma cruzi inhibition; intracellular Trypanosoma cruzi in host cells, plate reader; activity score (inhibition), % at 5.01 µM; actives 4.9% (n = 22,000); AID 651903; in the data active = activity score above about 55%; inconclusive = no clear call, values can overlap the other calls;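 also: parasites and compound incubated about four days before reading; 0% = median of neutral control wells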
The depositor's hits bear a star; u = inconclusive; x = not tested or not shown.

SMILES | A1 apoptosis 2 | INS-1E rescue | T cruzi intra
C[C@H](CO)N1C[C@H](C)[C@H](CN(C)Cc2cccc(C(F)(F)F)c2)Oc2ncc(-c3cccc(F)c3)cc2C1=O | 0.4 | x | 65.1*
C[C@H](CO)N1C[C@H](C)[C@H](CN(C)Cc2ccc(Cl)c(Cl)c2)Oc2ccc(NS(=O)(=O)c3ccc(Cl)cc3)cc2CC1=O | x | -29.6 | 45.2
C[C@@H]1CN([C@@H](C)CO)C(=O)c2cccc(NC(=O)CCCCCC(=O)Nc3ccccc3N)c2O[C@H]1CN(C)Cc1ccc(-c2ccccc2)cc1 | -0.6 | x | x
COc1ccc(CN(C)C[C@H]2Oc3c(NC(=O)NC4CCCCC4)cccc3C(=O)N([C@@H](C)CO)C[C@H]2C)cc1 | 0.8 | -10.6 | 10.0
C[C@@H]1CN([C@@H](C)CO)C(=O)c2cccc(NS(=O)(=O)c3ccc(Cl)cc3)c2O[C@H]1CN(C)Cc1ccc(C(=O)Nc2ccccc2N)cc1 | -1.0 | -1.3 | 56.0*
C[C@@H]1CN([C@@H](C)CO)C(=O)Cc2cc(NC(=O)Cn3cnnn3)ccc2O[C@H]1CN(C)S(=O)(=O)c1cccs1 | 0.4 | x | x
O=C(CCCCCCC(=O)Nc1ccccc1O)N/N=C/[C@H](O)[C@@H](O)[C@H](O[C@@H]1O[C@H](CO)[C@H](O)[C@H](O)[C@H]1O)[C@H](O)CO | x | -14.4 | 1.0
C[C@H]1CN([C@@H](C)CO)C(=O)Cc2cc(NC(=O)C3CCCCC3)ccc2O[C@H]1CN(C)Cc1ccc(Oc2ccccc2)cc1 | x | -27.4 | 28.8
C[C@@H]1CN([C@H](C)CO)C(=O)c2cccc(NC(=O)Nc3ccc(C(F)(F)F)cc3)c2O[C@H]1CN(C)Cc1ccc2c(c1)OCO2 | -0.9 | -57.7 | 80.0*
COc1ccc(NC(=O)Nc2cccc3c2O[C@@H](CN(C)Cc2ccc(Oc4ccccc4)cc2)[C@@H](C)CN([C@H](C)CO)C3=O)cc1 | -1.7 | -47.6 | 63.0*
Cc1noc(C)c1NC(=O)N(C)C[C@H]1Oc2ccc(NC(=O)CCCN(C)C)cc2CC(=O)N([C@@H](C)CO)C[C@@H]1C | -0.7 | x | x
C[C@@H]1CN([C@@H](C)CO)C(=O)c2cc(N(C)C)ccc2O[C@H]1CN(C)Cc1ccc(C(=O)Nc2ccccc2N)cc1 | x | 3.3 | 35.0
C[C@@H]1CN([C@H](C)CO)C(=O)Cc2cc(NS(=O)(=O)c3ccc(Cl)cc3)ccc2O[C@@H]1CN(C)Cc1ccc(C(F)(F)F)cc1 | 0.3 | -19.1 | 54.1
Cc1ccc(S(=O)(=O)Nc2ccc3c(c2)CC(=O)N([C@H](C)CO)C[C@H](C)[C@H](CN(C)Cc2ccc4c(c2)OCO4)O3)cc1 | 1.9 | -12.9 | 19.5
CC(C)NC(=O)Nc1cccc2c1O[C@@H](CN(C)Cc1ccc(Oc3ccccc3)cc1)[C@H](C)CN([C@H](C)CO)C2=O | 0.1 | -7.0 | 56.9*
C[C@H](CO)N1C[C@H](C)[C@@H](CN(C)Cc2ccc(Oc3ccccc3)cc2)Oc2ccc(NC(=O)Cc3cn(C)c4ccccc34)cc2CC1=O | -1.1 | x | x
COc1ccc(C#Cc2cnc3c(c2)C(=O)N([C@H](C)CO)C[C@H](C)[C@H](CN(C)Cc2ccccc2)O3)cc1OC | -0.2 | x | 15.4
COc1ccc(S(=O)(=O)Nc2ccc3c(c2)C(=O)N([C@@H](C)CO)C[C@@H](C)[C@@H](CN(C)Cc2ccc(Cl)c(Cl)c2)O3)cc1 | 1.1 | -25.4 | 11.8
C[C@H](CO)N1C[C@H](C)[C@H](CN(C)C(=O)NC2CCCCC2)Oc2ncc(-c3cccc(C(F)(F)F)c3)cc2C1=O | 7.1* | x | u
O=C(CCCCCCC(=O)N/N=C/c1nccs1)NO | -0.1 | x | x
C[C@@H]1CN([C@H](C)CO)C(=O)c2cccc(NS(=O)(=O)c3ccc(Cl)cc3)c2O[C@H]1CN(C)Cc1ccc(-c2ccccc2)cc1 | x | -8.6 | 33.5
C[C@H](CO)N1C[C@H](C)[C@@H](CN(C)Cc2ccncc2)Oc2c(NC(=O)c3nc4ccccc4s3)cccc2C1=O | -2.9 | -12.5 | 26.6
COC(=O)c1ccc([C@@H]2C=C(C(=O)N3CCN(Cc4ccc5c(c4)OCO5)CC3)O[C@H](OCc3ccc(CO)cc3)C2)cc1 | 0.4 | x | x
COc1ccc(CN(C)C[C@H]2Oc3ccc(NC(=O)C4CCCCC4)cc3CC(=O)N([C@@H](C)CO)C[C@@H]2C)cc1 | x | -1.2 | 64.5*
C[C@@H]1CN([C@@H](C)CO)C(=O)CCCn2cc(nn2)CO[C@@H]1CN(C)C(=O)OCc1ccccc1 | 1.5 | x | -3.6
C[C@H]1CN([C@@H](C)CO)C(=O)Cc2cc(NS(=O)(=O)c3cccs3)ccc2O[C@H]1CN(C)S(=O)(=O)c1ccc(F)cc1 | 0.9 | -4.2 | 11.0
Cc1ccc(S(=O)(=O)Nc2ccc3c(c2)CC(=O)N([C@H](C)CO)C[C@@H](C)[C@@H](CN(C)Cc2ccc(Cl)c(Cl)c2)O3)cc1 | x | -51.3 | 70.8*
